For assay [1], the target named is T1, hMAO-B (Homo sapiens, UniProt P27338).
T1 sequence (P27338 1-520): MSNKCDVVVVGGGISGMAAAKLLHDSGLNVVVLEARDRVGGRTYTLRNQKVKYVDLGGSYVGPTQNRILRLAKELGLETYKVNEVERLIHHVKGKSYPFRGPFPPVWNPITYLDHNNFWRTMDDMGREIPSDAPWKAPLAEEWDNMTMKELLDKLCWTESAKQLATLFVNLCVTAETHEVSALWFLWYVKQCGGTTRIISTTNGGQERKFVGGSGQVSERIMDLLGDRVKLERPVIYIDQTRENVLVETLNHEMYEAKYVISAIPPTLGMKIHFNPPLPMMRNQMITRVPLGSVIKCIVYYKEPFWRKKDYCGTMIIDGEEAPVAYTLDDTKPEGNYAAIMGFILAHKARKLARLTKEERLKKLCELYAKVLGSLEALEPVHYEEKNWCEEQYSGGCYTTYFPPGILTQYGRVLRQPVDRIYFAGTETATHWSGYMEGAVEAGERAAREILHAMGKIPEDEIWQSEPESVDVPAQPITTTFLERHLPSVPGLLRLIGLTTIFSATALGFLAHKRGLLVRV
The experiment in a line: In vitro human MAO inhibitory assay. Format: biochemical.

Assay [2] deals with T2, hMAO-A (Homo sapiens, UniProt P21397).
T2 sequence (P21397 1-527): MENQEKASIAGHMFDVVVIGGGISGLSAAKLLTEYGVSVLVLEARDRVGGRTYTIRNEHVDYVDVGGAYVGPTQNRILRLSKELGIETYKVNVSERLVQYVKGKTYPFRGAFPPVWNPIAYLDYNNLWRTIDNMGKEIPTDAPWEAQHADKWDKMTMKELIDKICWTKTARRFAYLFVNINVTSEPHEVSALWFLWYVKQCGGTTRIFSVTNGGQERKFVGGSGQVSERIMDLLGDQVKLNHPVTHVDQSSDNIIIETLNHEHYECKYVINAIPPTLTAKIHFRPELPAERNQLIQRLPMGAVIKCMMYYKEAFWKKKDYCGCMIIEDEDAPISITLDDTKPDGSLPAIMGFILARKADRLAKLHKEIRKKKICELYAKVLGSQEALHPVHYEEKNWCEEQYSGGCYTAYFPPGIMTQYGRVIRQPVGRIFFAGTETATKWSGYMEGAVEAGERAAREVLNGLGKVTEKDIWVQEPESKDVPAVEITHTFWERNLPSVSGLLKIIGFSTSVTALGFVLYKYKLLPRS
The experiment in a line: biochemical. As to conditions: Table 2; for IC50: IC50 (μM) hMAO-A (n = 3), log dose inhibition curve, mean ± SD of triplicate; for SI (selective index): ratio of hMAO-B IC50/hMAO-A IC50.

The next assay deals with rat MAO enzyme. As to conditions: cited from earlier work.
Assay [3] addresses T1, hMAO-B. The assay is described as follows: Enzyme kinetics of hMAO-B inhibition. In kind it is biochemical. Summed up:
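For hMAO-B, chemiluminescent MAO-Glo kit reactions were set up at three MAO substrate levels (32, 16 and 8 μM), with or without test compound. Inhibition mode, Km and Vmax were read from Michaelis–Menten and Lineweaver–Burk plots. Secondary plots gave Ki: Kic for inhibitor binding free enzyme, Kiu for binding the enzyme–substrate complex.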

The target of assay [4] is T2, hMAO-A. The experiment in a line: Enzyme kinetics of hMAO-A inhibition. Format: biochemical. As to conditions: for inhibition type: hMAO-A, determined by Lineweaver–Burk plot. Summed up: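 hMAO-A activity was measured with the chemiluminescent MAO-Glo kit assay. Reactions ran at three MAO substrate concentrations (320, 160 and 80 μM), with or without test compound. Michaelis–Menten and Lineweaver–Burk plots gave Km, Vmax and inhibition mode. Ki came from secondary plots: Kic for inhibitor binding free enzyme, Kiu for binding the enzyme–substrate complex.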

The target of assay [5] is T2, hMAO-A. The note with it: data reproduced from recent publication ref 32; cited from earlier work.
The target of the next assay is mouse liver MAO enzyme. As to conditions: cited from earlier work.

Here are results for eleven compounds from PMC6777294 (ACS Omega, 2019).

One may read the IC50 as the concentration that gives 50% inhibition. A word on the Ki: it is the equilibrium dissociation constant of an inhibitor or competing ligand from its target.

Like-named read-outs stand apart in the source and are kept apart here.

Take `COc1cc2c(c(OC)c1OC)C(=O)c1c(cc(C)c(O)c1OC)C2=O` [Compound 6, chryso-obtusin]: the results for the half-maximal inhibitory concentration (IC50) against hMAO-B [1] and against hMAO-A [2] were above 400 µM and 328 ± 10.2 µM, respectively.

Take `O=C1c2cccc(O)c2C(=O)c2c(O)cccc21` [1,8-dihydroxyanthraquinone]: the “activity against rat MAO enzyme” value in the assay with rat MAO enzyme is “inactive”.

Take `Cc1cc(O)c2c(c1)C(=O)c1cccc(O)c1C2=O` [Compound 1, chrysophanol]: the IC50 on hMAO-B [1] and against hMAO-A [2] was above 400 µM in each case. Also, the “activity against rat MAO enzyme” value in the assay on rat MAO enzyme was “inactive”.

Consider `COc1cc(O)cc2c1C(=O)c1c(O)cc(C)cc1C2=O` [Compound 12, questin], for which the Ki was 4.14 µM at hMAO-B [3] and 0.13 µM on hMAO-A [4]. Besides, the inhibition type result is on record as “competitive” on hMAO-B [3] (hMAO-B, determined by Lineweaver–Burk plot) and “competitive” on hMAO-A [4]. The IC50 stood at 10.6 ± 0.28 µM against hMAO-B [1] and 0.17 ± 0.01 µM on hMAO-A [2].

Regarding `O=C1c2cccc(O)c2C(=O)c2c(O)cc(CO)cc21` [Compound 9, aloe-emodin], the IC50 is above 400 µM on hMAO-B [1] and 2.47 ± 0.14 µM against hMAO-A [2]. The “activity against rat MAO enzyme” value in the assay with rat MAO enzyme was “inactive”. The Ki at hMAO-A [4] came to 0.5 µM. For the same compound, the inhibition type entry at hMAO-A [4] is given as “competitive”.

For the compound `COc1cc(O)c2c(O)c3c(=O)cc(C)oc3cc2c1` [Compound 13, rubrofusarin], 91.4 ± 1.31 µM corresponded to half-maximal inhibition at hMAO-B [1] (IC50). Further, the “SI (selective index)” value on hMAO-A [2] is given as 15.49. At hMAO-A [5], the “Kiu (binding constant of inhibitor with enzyme–substrate complex)” value is 4.22 and the inhibition type result is listed as “mixed-type”.

As for `O=C(O)c1cc(O)c2c(c1)C(=O)c1cccc(O)c1C2=O` [rhein], the “activity against rat MAO enzyme” value in the assay with rat MAO enzyme was “inactive”.

As for `COc1c(O)c(C)cc2c1C(=O)c1c(O)cccc1C2=O` [Compound 4, obtusifolin], the IC50 was above 400 µM against hMAO-B [1] and 31.8 ± 0.6 µM against hMAO-A [2].

`COc1cc(O)c2c(c1)C(=O)c1cc(C)cc(O)c1C2=O` [Compound 2, physcion]: the IC50 against hMAO-B [1] and on hMAO-A [2] was above 400 µM throughout. The “activity against rat MAO enzyme” value in the assay with rat MAO enzyme is “inactive”.

With `Cc1cc(O)c2c(c1)C(=O)c1cc(O)cc(O)c1C2=O` [Compound 10, emodin], the IC50 is 54.7 ± 0.74 µM against hMAO-B [1], 23.3 ± 1.46 µM against hMAO-A [2] and 37 µM at mouse liver MAO enzyme. Further, in the assay with rat MAO enzyme, the “activity against rat MAO enzyme” value was “inactive”.

On hMAO-B [1], `COc1c(O)cc2c(c1O)C(=O)c1c(cc(C)c(O)c1OC)C2=O` [Compound 5, aurantio-obtusin] registered an IC50 of 174 ± 1.86 µM. Further, on hMAO-A [2], it took 27.2 ± 0.85 µM to reach half-maximal inhibition (IC50) and the “SI (selective index)” value is 6.40.
